Test results reported in ChEMBL document CHEMBL4390639, “Design, Synthesis, and Biological Evaluation of Novel Allosteric Protein Disulfide Isomerase Inhibitors” (J Med Chem, 2019).
Values belong to the molecule of their own block, whether it stands above or below them. Active and inactive are the calls of the source. The calls are words filed in the database; no cut-off is given here.

Tests used:
[1] = target: T1, Protein disulfide-isomerase (Homo sapiens, UniProt P07237); assay: Inhibition of recombinant human N-terminal His-tagged PDI expressed in Escherichia coli BL21 (DE3) pLysS assessed as reduction in enzyme-mediated bovine insulin aggregation
[2] = test system: U-87 MG; assay: Cytotoxicity against human U87MG cells assessed as inhibition of cell growth measured after 72 hrs by MTT assay; assay type: functional, cell-based, U-87MG ATCC; conditions: Homo sapiens, U-87 MG, 72 h; read-out: IC50
In short: (§1)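 A172 and NU04 cells were seeded at 4000 cells/well and U87MG at 5000 cells/well, incubated overnight at 37 °C, 5% CO2, then exposed to compound or vehicle for 72 h. MTT (3 mg/mL) was added for 4 h, formazan was dissolved in DMSO, and absorbance was read at 570 nm. IC50 came from nonlinear regression; mean ± SD of at least three experiments.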

[3] = test system: A 172; assay: Cytotoxicity against human A172 cells assessed as inhibition of cell growth measured after 72 hrs by MTT assay; assay type: functional, cell-based; conditions: Homo sapiens, A 172, 72 h; read-out: IC50; in short: as §1
[4] = Cytotoxicity against human NU04 cells assessed as inhibition of cell growth measured after 72 hrs by MTT assay; assay type: functional, cell-based; conditions: Homo sapiens, 72 h; read-out: IC50; in short: as §1
[5] = test system: U-87 MG; assay: Cytotoxicity against human U87MG cells assessed as inhibition of cell proliferation at <IC50 treated for 24 hrs and measured after 10 days by colony formation assay relative to control
[6] = test system: U-87 MG; assay: Cytotoxicity against human U87MG cells assessed as inhibition of cell proliferation at <IC50 measured after 72 hrs by MTT assay relative to control; assay type: functional, U-87MG ATCC
[7] = target: T1, Protein disulfide-isomerase; assay: Inhibition of recombinant human N-terminal His-tagged PDI expressed in Escherichia coli BL21 (DE3) pLysS at 100 uM measured after 1 hr by ANS dye based fluorescence spectra analysis
In short: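 ANS spectral scan: PDI incubated with 100 μM compounds or matching DMSO in TBS for 1 h at 37 °C. ANS then added and incubated 20 min at 25 °C in the dark. Fluorescence spectrum recorded with excitation 370 nm, emission 400–700 nm.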
Target sequence in this assay (P07237 18-508 limits assumed): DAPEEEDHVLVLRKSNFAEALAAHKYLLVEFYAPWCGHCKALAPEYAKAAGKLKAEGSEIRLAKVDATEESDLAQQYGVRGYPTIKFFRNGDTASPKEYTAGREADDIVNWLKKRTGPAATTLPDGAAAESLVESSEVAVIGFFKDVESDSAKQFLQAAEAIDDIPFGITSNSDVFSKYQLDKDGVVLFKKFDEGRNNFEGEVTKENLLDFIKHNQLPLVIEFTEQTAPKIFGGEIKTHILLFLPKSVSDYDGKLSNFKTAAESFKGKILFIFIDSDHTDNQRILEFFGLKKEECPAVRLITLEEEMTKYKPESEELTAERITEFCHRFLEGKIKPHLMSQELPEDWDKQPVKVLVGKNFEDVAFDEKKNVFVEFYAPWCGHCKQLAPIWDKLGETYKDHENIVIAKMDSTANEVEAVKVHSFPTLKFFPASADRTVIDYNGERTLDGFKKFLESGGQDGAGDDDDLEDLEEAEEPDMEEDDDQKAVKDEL

SMILES: N#Cc1cccc(/C=C/C(=O)c2ccc(N)cc2)c1
IC50 [1]: > 500 µM

SMILES: O=C(/C=C/c1ccc(C(F)(F)F)cc1)c1ccc(O)cc1
IC50 [1]: 2.56 µM

SMILES: N#Cc1ccc(/C=C/C(=O)c2ccc(F)c(O)c2)cc1
IC50 [1]: 1.83 µM

SMILES: O=C(O)c1cccc(/C=C/C(=O)c2ccc(N3CCOCC3)cc2)c1
IC50 [1]: > 100 µM

SMILES: COc1ccc(/C=C/C(=O)c2ccc(NC(=O)c3cccs3)cc2)cc1
IC50 [1]: > 500 µM

SMILES: O=C(/C=C/c1ccccc1C(F)(F)F)c1ccc(O)cc1
IC50 [1]: 1.67 µM

SMILES: O=C(O)c1cccc(/C=C/C(=O)c2ccc(O)c(F)c2)c1
IC50 [1]: 9.1 µM

SMILES: COc1cccc(C(=O)/C=C/c2cccc(C#N)c2)c1
IC50 [1]: 8.13 µM

SMILES: COC(=O)c1cccc(/C=C/C(=O)c2ccc(OC)c(O)c2)c1
IC50 [1]: 47.8 µM

SMILES: N#Cc1cccc(/C=C/C(=O)c2ccc(N3CCCCC3)cc2)c1
IC50 [1]: > 500 µM

SMILES: N#Cc1cccc(/C=C/C(=O)c2ccc(F)cc2O)c1
IC50 [1]: 2.37 µM

SMILES: N#Cc1cccc(/C=C/C(=O)c2ccc(N3CCOCC3)cc2)c1
IC50 [1]: > 500 µM

SMILES: CCCN(CCC)S(=O)(=O)c1ccc(C(=O)/C=C/c2cccc(C(=O)OC)c2)cc1
IC50 [1]: > 100 µM

SMILES: O=C(/C=C/c1cccc(O)c1)c1ccc(NS(=O)(=O)c2cccs2)cc1
IC50 [1]: 11.1 µM

SMILES: COc1ccc(C(=O)/C=C/c2cccc(C#N)c2)cc1OC
IC50 [1]: > 100 µM

SMILES: N#Cc1cccc(/C=C/C(=O)c2cnccn2)c1
IC50 [1]: > 500 µM | inhibition [7]: inactive

SMILES: O=C(/C=C/c1cccc(C(F)(F)F)c1)c1cnccn1
IC50 [1]: 9.57 µM

SMILES: N#Cc1cccc(/C=C/C(=O)c2ccc(NS(=O)(=O)c3ccc([N+](=O)[O-])cc3)cc2)c1
IC50 [1]: 8.51 µM

SMILES: O=C(/C=C/c1cccc(O)c1)c1ccccc1O
inhibition [1]: inactive

SMILES: COc1ccc(C(=O)/C=C/c2cccc(C(=O)O)c2)cc1O
IC50 [1]: > 100 µM

SMILES: O=C(/C=C/c1ccccc1O)c1ccccc1O
inhibition [1]: inactive

SMILES: Nc1ccc(C(=O)/C=C/c2cccc(C(=O)O)c2)cc1
IC50 [1]: > 100 µM

SMILES: COc1ccc(C(=O)/C=C/c2cccc(C#N)c2)cc1O
IC50 [1]: 10.9 µM

SMILES: O=C(O)c1cccc(/C=C/C(=O)c2ccc(O)c(C(F)(F)F)c2)c1
IC50 [1]: 4.09 µM

SMILES: COc1ccc(/C=C/C(=O)c2ccc(O)cc2)cc1
IC50 [1]: 1.74 µM

SMILES: COC(=O)c1cccc(/C=C/C(=O)c2ccc(NS(=O)(=O)c3ccc([N+](=O)[O-])cc3)cc2)c1
IC50 [1]: > 100 µM

SMILES: O=C(/C=C/c1ccc(O)cc1)c1ccccc1O
inhibition [1]: inactive

SMILES: CCCCN(CCCC)S(=O)(=O)c1ccc(C(=O)/C=C/c2cccc(C(=O)OC)c2)cc1
IC50 [1]: > 100 µM

SMILES: O=C(/C=C/c1cccc(O)c1)c1ccc(NC(=O)c2cccs2)cc1
IC50 [1]: 5.74 µM

SMILES: CC1(C)OB(c2ccc(/C=C/C(=O)c3ccccc3)cc2)OC1(C)C
IC50 [1]: 2.2 µM

SMILES: O=C(O)c1cccc(/C=C/C(=O)c2cccc(O)c2)c1
IC50 [1]: 10.2 µM

SMILES: N#Cc1cccc(/C=C/C(=O)c2ccc(O)c(C(F)(F)F)c2)c1
IC50 [1]: 2 µM

SMILES: O=C(/C=C/c1cccc(O)c1)c1ccc(OC(=O)c2cccs2)cc1
IC50 [1]: 1.75 µM

SMILES: N#Cc1cccc(/C=C/C(=O)c2ccc(Cl)c(F)c2)c1
IC50 [1]: > 500 µM

SMILES: O=C(O)c1cccc(/C=C/C(=O)c2ccc(NS(=O)(=O)c3ccc([N+](=O)[O-])cc3)cc2)c1
IC50 [1]: 4 µM

SMILES: COc1cc(C(=O)/C=C/c2cccc(C#N)c2)ccc1O
IC50 [1]: 2.72 µM

SMILES: N#Cc1ccc(/C=C/C(=O)c2ccc(F)cc2O)cc1
IC50 [1]: 1.8 µM

SMILES: N#Cc1cccc(/C=C/C(=O)c2cccc(O)c2)c1
IC50 [1]: 1.87 µM

Continued by falling IC50 [1], values first:

IC50 [1]: 1.66 µM
SMILES: N#Cc1cccc(/C=C/C(=O)c2ccc(Br)cc2)c1

IC50 [1]: 1.56 µM
SMILES: O=C(/C=C/c1cccc(C(F)(F)F)c1)c1ccc(O)cc1

IC50 [1]: 1.34 µM
SMILES: CCCCN(CCCC)S(=O)(=O)c1ccc(C(=O)/C=C/c2cccc(C#N)c2)cc1
IC50 [2]: 17 µM | IC50 [3]: 67.3 µM | IC50 [4]: 15.5 µM | inhibition (INH) [6]: >50%

IC50 [1]: 1.29 µM
SMILES: CCN(CC)S(=O)(=O)c1ccc(C(=O)/C=C/c2cccc(O)c2)cc1
IC50 [2]: 40.7 µM | IC50 [3]: 31.2 µM | IC50 [4]: 19.2 µM | inhibition (INH) [5]: >50%

IC50 [1]: 1.25 µM
SMILES: O=C(/C=C/c1ccc(B(O)O)cc1)c1ccccc1
IC50 [2]: 31.2 µM | IC50 [3]: 32.1 µM | IC50 [4]: 22.9 µM | inhibition (INH) [6]: >50%

IC50 [1]: 1.11 µM
SMILES: N#Cc1cccc(/C=C/C(=O)c2ccc(S(=O)(=O)Nc3ccccc3)cc2)c1
IC50 [2]: 48.5 µM | IC50 [3]: 28.9 µM | IC50 [4]: 18.7 µM | inhibition (INH) [6]: >50%

IC50 [1]: 1.11 µM
SMILES: N#Cc1ccc(/C=C/C(=O)c2ccc(O)c(C(F)(F)F)c2)cc1
IC50 [2]: 26.4 µM | IC50 [3]: 33.7 µM | IC50 [4]: 10.4 µM | inhibition (INH) [6]: >50%

IC50 [1]: 0.83 µM
SMILES: N#Cc1cccc(/C=C/C(=O)c2ccc(B(O)O)cc2)c1
IC50 [2]: 24.3 µM | IC50 [3]: 20.2 µM | IC50 [4]: 13 µM | inhibition (INH) [6]: >50%

IC50 [1]: 0.82 µM
SMILES: CCCN(CCC)S(=O)(=O)c1ccc(C(=O)/C=C/c2cccc(C#N)c2)cc1
IC50 [2]: 25.6 µM | IC50 [3]: 35 µM | IC50 [4]: 26.6 µM | inhibition (INH) [6]: >50%

IC50 [1]: 0.74 µM
SMILES: N#Cc1ccc(/C=C/C(=O)c2ccc(O)cc2)cc1
IC50 [2]: 15.1 µM | IC50 [3]: 20 µM | IC50 [4]: 12.8 µM | inhibition (INH) [5]: >50%

IC50 [1]: 0.49 µM
SMILES: COC(=O)c1cccc(/C=C/C(=O)c2ccc(O)c(C(F)(F)F)c2)c1
IC50 [2]: 11.6 µM | IC50 [3]: 35 µM | IC50 [4]: 10.3 µM | inhibition (INH) [5]: >50%

IC50 [1]: 0.4 µM
SMILES: O=C(/C=C/c1ccc(Br)cc1)c1cccc(O)c1
IC50 [2]: 76.3 µM | IC50 [3]: 67.8 µM | IC50 [4]: 26.2 µM | inhibition (INH) [5]: >50%

IC50 [1]: 0.4 µM
SMILES: COC(=O)c1cccc(/C=C/C(=O)c2ccc(O)cc2)c1
IC50 [2]: 28.8 µM | IC50 [3]: 32.3 µM | IC50 [4]: 30.6 µM | inhibition (INH) [6]: >50%

IC50 [1]: 0.23 µM
SMILES: O=C(/C=C/c1ccc(-n2cnc3ccccc32)cc1)c1cccc(O)c1
IC50 [2]: 10.8 µM | IC50 [3]: 10.7 µM | IC50 [4]: 9.9 µM | inhibition (INH) [6]: >50%

IC50 [1]: 0.21 µM
SMILES: N#Cc1ccc(/C=C/C(=O)c2ccc(O)c(F)c2)cc1
IC50 [2]: 29 µM | IC50 [3]: 28.4 µM | IC50 [4]: 15.8 µM | inhibition (INH) [6]: >50%

IC50 [1]: 0.13 µM
SMILES: COC(=O)c1cccc(/C=C/C(=O)c2ccc(CO)c(Br)c2)c1
IC50 [2]: 13.6 µM | IC50 [3]: 20.6 µM | IC50 [4]: 17.2 µM | inhibition (INH) [5]: >50%
